Results on nine compounds are retold here after ChEMBL document CHEMBL2321668, “Aromatic bis-N-hydroxyguanidinium derivatives: synthesis, biophysical, and biochemical evaluations” (J Med Chem, 2013).

In one data set the test system is DNA. Nature of the data set: Binding affinity to calf thymus DNA assessed as change in melting temperature. Type of data set: nucleic-acid assay. Conditions: Bos taurus.
The subject of a further data set is Salmonidae. Nature of the data set: Binding affinity to salmon sperm DNA assessed as change in melting temperature at 15 uM by thermal denaturation assay.
Data set [1] has as its system MCF7. Briefly: Cytotoxicity against human MCF7 cells assessed as reduction in cell viability at 100 uM after 72 hrs by Alamar blue assay. The class given is functional. Put shortly: (§1)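 MCF-7 cells in MEM/10% FBS with nonessential amino acids, 10,000/well, were preincubated 24 h, then treated for 72 h at 37 °C with a 1:100 dilution of aqueous stocks (1% ddH2O vehicle). AlamarBlue was added for 4.5 h in the dark and fluorescence read at 544/590 nm. Viability is blank-corrected and given as % of vehicle. IC50 comes from a sigmoidal dose–response fit. Triplicate wells, at least three experiments.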

Data set [2] concerns MCF7. Briefly: Cytotoxicity against human MCF7 cells assessed as reduction in cell viability after 72 hrs by Alamar blue assay. The conditions noted are these: MCF7, 72 h. Type of data set: functional, cell-based. Put shortly: as §1
The subject of data set [3] is HL-60. Nature of the data set: Cytotoxicity against human HL60 cells assessed as reduction in cell viability after 72 hrs by Alamar blue assay. Conditions: HL-60, 72 h. Type of data set: functional, cell-based. Put shortly:
(§2)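 HL-60 cells in log phase, 4 × 10^4 cells/well in RPMI/10% FBS, were treated with a 1:100 dilution of aqueous stocks (1% ddH2O vehicle), final 1–100 μM, for 72 h at 37 °C. AlamarBlue was added for 4.5 h in the dark and fluorescence read at 544/590 nm. Viability is blank-corrected and given as % of vehicle. IC50 comes from sigmoidal dose–response fits. Triplicate wells, at least three experiments.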

For data set [4], the system named is HL-60. Briefly: Cell cycle arrest in human HL60 cells assessed as accumulation at Gn phase at 50 uM by flow cytometric analysis. Type of data set: functional, cell-based. The conditions noted are these: TDE = time-dependent effect.
Data set [5] concerns HL-60. Briefly: Cell cycle arrest in human HL60 cells assessed as accumulation at G2/M phase at 50 uM by flow cytometric analysis. The class given is functional, cell-based. Conditions: TDE = time-dependent effect.
The subject of data set [6] is HL-60. Briefly: Cell cycle arrest in human HL60 cells assessed as accumulation at S phase at 50 uM by flow cytometric analysis. Type of data set: functional, cell-based. Conditions: TDE = time-dependent effect.
Data set [7] deals with HL-60. Nature of the data set: Cell cycle arrest in human HL60 cells assessed as accumulation at G0/G1 phase at 50 uM by flow cytometric analysis. Type of data set: functional, cell-based. The conditions noted are these: TDE = time-dependent effect.
For data set [8], the system named is HL-60. Nature of the data set: Cell cycle arrest in human HL60 cells assessed as accumulation at preG1 phase at 50 uM by flow cytometric analysis. The class given is functional, cell-based. The conditions noted are these: TDE = time-dependent effect.
Data set [9] has as its system HL-60. Briefly: Cell cycle arrest in human HL60 cells assessed as accumulation at Gn phase at 50 uM after 72 hrs by flow cytometric analysis (reference value: 3.43 +/- 0.48%). Type of data set: functional.
Data set [10] has as its system HL-60. Nature of the data set: Cell cycle arrest in human HL60 cells assessed as accumulation at S phase at 50 uM after 72 hrs by flow cytometric analysis (reference value: 23.58 +/- 1.38%). The class given is functional.
For data set [11], the system named is HL-60. Nature of the data set: Cell cycle arrest in human HL60 cells assessed as accumulation at G0/G1 phase at 50 uM after 72 hrs by flow cytometric analysis (reference value: 59.5 +/- 1.50%). The class given is functional.
Data set [12] concerns HL-60. Briefly: Cell cycle arrest in human HL60 cells assessed as accumulation at preG1 phase at 50 uM after 72 hrs by flow cytometric analysis (reference value: 2.21 +/- 0.57%). Type of data set: functional.
Data set [13] has as its system HL-60. Nature of the data set: Cell cycle arrest in human HL60 cells assessed as accumulation at Gn phase at 50 uM after 48 hrs by flow cytometric analysis (reference value: 3.02 +/- 0.56%). Type of data set: functional.
Data set [14] deals with HL-60. Nature of the data set: Cell cycle arrest in human HL60 cells assessed as accumulation at G2/M phase at 50 uM after 48 hrs by flow cytometric analysis (reference value: 11.35 +/- 1.05%). The class given is functional.
Data set [15] concerns HL-60. Nature of the data set: Cell cycle arrest in human HL60 cells assessed as accumulation at S phase at 50 uM after 48 hrs by flow cytometric analysis (reference value: 24.29 +/- 1.37%). The class given is functional.
Data set [16] has as its system HL-60. Nature of the data set: Cell cycle arrest in human HL60 cells assessed as accumulation at preG1 phase at 50 uM after 48 hrs by flow cytometric analysis (reference value: 1.41 +/- 0.32%). Type of data set: functional.
Data set [17] relates to HL-60. Briefly: Cell cycle arrest in human HL60 cells assessed as accumulation at G0/G1 phase at 50 uM after 48 hrs by flow cytometric analysis (reference value: 58.77 +/- 2.33%). The class given is functional.
Data set [18] has as its system HL-60. Nature of the data set: Cell cycle arrest in human HL60 cells assessed as accumulation at Gn phase at 50 uM after 24 hrs by flow cytometric analysis (reference value: 2.96 +/- 0.79%). Type of data set: functional.
The subject of data set [19] is HL-60. Nature of the data set: Cell cycle arrest in human HL60 cells assessed as accumulation at G2/M phase at 50 uM after 24 hrs by flow cytometric analysis (reference value: 16.73 +/- 0.59%). Type of data set: functional.
The subject of data set [20] is HL-60. Briefly: Cell cycle arrest in human HL60 cells assessed as accumulation at S phase at 50 uM after 24 hrs by flow cytometric analysis (reference value: 24.46 +/- 1.15%). Type of data set: functional.
For data set [21], the system named is HL-60. Briefly: Cell cycle arrest in human HL60 cells assessed as accumulation at G0/G1 phase at 50 uM after 24 hrs by flow cytometric analysis (reference value: 56.05 +/- 1.40%). The class given is functional.
In data set [22] the test system is HL-60. Nature of the data set: Cell cycle arrest in human HL60 cells assessed as accumulation at preG1 phase at 50 uM after 24 hrs by flow cytometric analysis (reference value: 0.81 +/- 0.11%). The class given is functional.
The test system of data set [23] is HL-60. Briefly: Cell cycle arrest in human HL60 cells assessed as accumulation at G2/M phase at 50 uM after 72 hrs by flow cytometric analysis (reference value: 10.53 +/- 0.81%). Type of data set: functional.
The nature of data set [24]: Cytotoxicity against human Kelly cells assessed as reduction in cell viability 30 uM after 72 hrs by Alamar blue assay. Type of data set: functional. In a few lines:
(§3)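 Kelly neuroblastoma cells in RPMI/10% FBS, 6000/well, were preincubated 24 h, then given a 1:100 dilution of aqueous stocks (1% ddH2O vehicle) for 72 h at 37 °C. AlamarBlue was added for 4.5 h in the dark and fluorescence read at 544/590 nm. Viability is blank-corrected and given as % of vehicle. IC50 comes from a sigmoidal fit. Triplicate wells, at least three experiments.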

The nature of data set [25]: Cytotoxicity against human Kelly cells assessed as reduction in cell viability 40 uM after 72 hrs by Alamar blue assay. Type of data set: functional. Put shortly: as §3
The nature of data set [26]: Cytotoxicity against human Kelly cells assessed as reduction in cell viability 50 uM after 72 hrs by Alamar blue assay. Type of data set: functional. Put shortly:
as §3

Data set [27] can be described thus: Cytotoxicity against human Kelly cells assessed as reduction in cell viability 100 uM after 72 hrs by Alamar blue assay. Type of data set: functional. Put shortly:
as §3

Data set [28] can be described thus: Cytotoxicity against human Kelly cells assessed as reduction in cell viability after 72 hrs by Alamar blue assay. The class given is functional, cell-based. In a few lines:
as §3

A short description of data set [29]: Dissociation constant, pKa of the compound. The class given is physicochemical.
Data set [30] in a line: Binding affinity to poly(dA-dT)2 (unknown origin) assessed as change in melting temperature.
Data set [31] has as its system HL-60. Briefly: Cytotoxicity against human HL60 cells assessed as reduction in cell viability at 100 uM after 72 hrs by Alamar blue assay. The class given is functional, cell-based. In a few lines:
as §2

SMILES strings stand for the structures. Where a name gives a salt, the structure may show the parent alone. Activity calls are given as the source filed them. The calls are words filed in the database; no cut-off is given here.

Take `N/C(=N\O)c1ccc(OCCCCCOc2ccc(/C(N)=N/O)cc2)cc1`: the ΔTm in the data set on DNA is 0.2 °C.

Regarding `N/C(=N\O)Nc1ccc(CCc2ccc(N/C(N)=N/O)cc2)cc1`, the shift in melting temperature (ΔTm) with Salmonidae is 0 °C.

Turning to `Cl.N/C(=N\O)Nc1ccc(Cc2ccc(N/C(N)=N/O)cc2)cc1`, the Activity in the data set with MCF7 [1] was determined as 29.8%. For the same compound, the IC50 with MCF7 [2] is over 100 µM; in the data set with HL-60 [3], 71.3 µM. Further, the ΔTm in the data set with Salmonidae was determined as 0 °C.

For the compound `N=C(N)c1ccc(OCCCCCOc2ccc(C(=N)N)cc2)cc1`, the ΔTm with DNA is 10.7 °C.

Turning to `Cl.N/C(=N\O)Nc1ccc(Sc2ccc(N/C(N)=N/O)cc2)cc1`, the Activity entry in the data set on HL-60 [4] was “tde”; in the data set on HL-60 [5] it was “tde”; in the data set with HL-60 [6], “tde”; in the data set on HL-60 [7] it was “tde”; in the data set on HL-60 [8] it was “tde”; in the data set with HL-60 [9] it was 2.1%. Further, the Activity in the data set with HL-60 [10] came to 15.99%; with HL-60 [11], 44.8%; in the data set on HL-60 [12], 22.2%; with HL-60 [13], 1.94%; with HL-60 [14], 10.78%; in the data set on HL-60 [15] it was 21.71%. Moreover, the Activity with HL-60 [16] came to 6.44%; with HL-60 [17], 56.62%; in the data set with HL-60 [18], 2.35%; with HL-60 [19] it was 14.57%; in the data set on HL-60 [20] it was 25.85%; in the data set with HL-60 [21], 55.9%. Also, the Activity with HL-60 [22] turned out to be 1.53%; with HL-60 [23], 14.54%; in data set [24] it was 79.4%; in data set [25] it was 93.9%; in [26] it was 95%; in [27], 96.8%. In addition, the Activity in the data set on MCF7 [1] is 23.1%. Further, the IC50 in [28] is 8.6 µM; in the data set on MCF7 [2] it was over 100 µM; with HL-60 [3], 46.4 µM. For the same compound, the ΔTm in the data set with Salmonidae came to 1 °C.

Regarding `Cl.N/C(=N\O)Nc1ccc(Oc2ccc(N/C(N)=N/O)cc2)cc1`, the Activity worked out at 76.2% in data set [24]; 86.4% in data set [25]; 89.9% in data set [26]; 95.8% in data set [27]; 53% with MCF7 [1]. Further, the 50% inhibitory concentration (IC50) in [28] was found to be 12.2 µM; in the data set with MCF7 [2] it was 45.2 µM; with HL-60 [3] it was 65.5 µM. Further, in [29], the pKa was 8.3. Besides, in the data set with Salmonidae, the ΔTm amounted to 1 °C.

As to `N=C(N)c1ccc(-c2ccc(-c3ccc(C(=N)N)cc3)o2)cc1` [FURAMIDINE HYDROCHLORIDE], the ΔTm in [30] is 26.2 °C. Further, the IC50 was determined as 27.4 µM in [28], 92.8 µM with MCF7 [2] and 77.6 µM with HL-60 [3]. For the same compound, the pKa in [29] worked out at 10.4.

Turning to `N/C(=N\O)Nc1ccc(C(=O)c2ccc(N/C(N)=N/O)cc2)cc1`, in the data set on HL-60 [31], the outcome was inactive. The IC50 in the data set on HL-60 [3] was over 100 µM. The ΔTm in the data set on Salmonidae was 0 °C.

As for `N/C(=N\O)Nc1ccc(NC(=O)c2ccc(N/C(N)=N/O)cc2)cc1`, in the data set with Salmonidae, the ΔTm stood at 1 °C.
